Laboratory results as given in ChEMBL document CHEMBL1152234, “Synthesis and antitumoral evaluation of indole alkaloid analogues containing an hexahydropyrrolo[1',2',3':1,9a,9]imidazo[1,2-a]indole skeleton” (2008).
Calls of active or inactive are those of the source. The rule behind the calls is not given here.

Legend:
HT-29 = assay: Cytotoxicity against human HT-29 cells after 48 hrs by sulforhodamine B assay; type: functional; conditions: HT-29, 48 h
In short: (§1)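 Cells seeded at 5×10^3 per well in RPMI and allowed to attach for 18 h in drug-free medium. Samples were added in 3:7 DMSO/H2O, with highest concentration 100 µM, and exposed for 48 h. Cells were fixed with cold TCA at 4 °C for 60 min, stained with 0.4% SRB and solubilized in Tris. OD was read at 490 nm. GI50, TGI and LC50 came from automated analysis following the NCI protocol.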

[1] = target: T1, Catenin beta-1 (Homo sapiens) (UniProt P35222); assay: Inhibition of beta-catenin expressed in human SW480 cells by luciferase reporter gene assay
T1 sequence (whole entry): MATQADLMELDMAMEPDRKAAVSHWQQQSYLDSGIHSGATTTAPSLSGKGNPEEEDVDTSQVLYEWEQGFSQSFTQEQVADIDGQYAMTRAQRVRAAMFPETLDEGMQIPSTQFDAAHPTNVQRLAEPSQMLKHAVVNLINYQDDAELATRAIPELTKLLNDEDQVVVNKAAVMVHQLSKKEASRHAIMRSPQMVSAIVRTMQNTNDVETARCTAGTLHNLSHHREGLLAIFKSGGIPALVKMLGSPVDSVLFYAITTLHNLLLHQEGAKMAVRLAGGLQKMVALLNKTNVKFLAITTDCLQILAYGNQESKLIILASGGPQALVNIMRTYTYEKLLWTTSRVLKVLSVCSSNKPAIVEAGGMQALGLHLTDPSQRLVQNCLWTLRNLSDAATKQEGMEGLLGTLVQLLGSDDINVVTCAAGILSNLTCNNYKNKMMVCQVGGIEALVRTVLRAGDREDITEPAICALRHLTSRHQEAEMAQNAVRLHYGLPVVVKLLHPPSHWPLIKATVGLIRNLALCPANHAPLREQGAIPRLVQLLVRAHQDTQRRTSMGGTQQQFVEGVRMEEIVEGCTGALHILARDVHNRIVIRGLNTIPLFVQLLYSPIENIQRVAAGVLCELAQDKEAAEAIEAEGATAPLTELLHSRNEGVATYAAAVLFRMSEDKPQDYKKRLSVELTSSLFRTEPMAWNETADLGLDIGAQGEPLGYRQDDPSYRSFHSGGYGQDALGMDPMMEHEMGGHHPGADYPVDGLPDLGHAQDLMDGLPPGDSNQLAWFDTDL

[2] = target: Epidermal growth factor receptor (Homo sapiens) (UniProt P00533); assay: Inhibition of EGFR expressed in human HeLa cells at 10 ug/mL by AP1-luciferase reporter gene assay relative to control; type: cell-based
Chain of Epidermal growth factor receptor (Homo sapiens) (P00533 whole entry): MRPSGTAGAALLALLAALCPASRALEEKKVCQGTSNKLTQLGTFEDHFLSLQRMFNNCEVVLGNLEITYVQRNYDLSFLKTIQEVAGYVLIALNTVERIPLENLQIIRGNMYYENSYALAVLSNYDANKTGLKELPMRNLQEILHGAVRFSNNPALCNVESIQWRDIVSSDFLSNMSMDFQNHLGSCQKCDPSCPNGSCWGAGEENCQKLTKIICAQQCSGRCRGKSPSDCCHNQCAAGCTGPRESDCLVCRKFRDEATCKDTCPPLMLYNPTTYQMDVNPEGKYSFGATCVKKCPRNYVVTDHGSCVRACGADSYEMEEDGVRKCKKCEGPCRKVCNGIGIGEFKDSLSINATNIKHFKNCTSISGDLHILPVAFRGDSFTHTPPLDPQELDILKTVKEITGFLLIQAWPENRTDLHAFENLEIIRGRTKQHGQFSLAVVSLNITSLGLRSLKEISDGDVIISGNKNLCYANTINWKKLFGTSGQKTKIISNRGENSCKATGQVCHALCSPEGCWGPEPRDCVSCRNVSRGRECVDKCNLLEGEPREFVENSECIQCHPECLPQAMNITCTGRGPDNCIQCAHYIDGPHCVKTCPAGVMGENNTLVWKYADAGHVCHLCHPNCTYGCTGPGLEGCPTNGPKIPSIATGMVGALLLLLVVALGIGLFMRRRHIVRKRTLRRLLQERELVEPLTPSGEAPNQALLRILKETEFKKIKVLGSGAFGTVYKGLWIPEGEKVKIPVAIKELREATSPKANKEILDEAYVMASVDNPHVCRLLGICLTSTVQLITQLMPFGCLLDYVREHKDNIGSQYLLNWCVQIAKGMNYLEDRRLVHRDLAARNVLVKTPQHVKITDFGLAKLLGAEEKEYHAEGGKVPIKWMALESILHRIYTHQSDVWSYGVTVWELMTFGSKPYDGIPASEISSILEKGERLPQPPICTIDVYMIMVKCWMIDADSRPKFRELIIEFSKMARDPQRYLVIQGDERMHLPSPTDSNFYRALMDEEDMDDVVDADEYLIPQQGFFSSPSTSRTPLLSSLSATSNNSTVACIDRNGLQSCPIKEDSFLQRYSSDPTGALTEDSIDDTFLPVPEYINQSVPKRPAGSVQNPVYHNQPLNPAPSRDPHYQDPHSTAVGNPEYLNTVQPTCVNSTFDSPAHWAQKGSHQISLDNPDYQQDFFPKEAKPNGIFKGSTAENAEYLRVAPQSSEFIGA
In short: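 AP1-luc stably transfected HeLa cells were grown in DMEM/10% FBS at 20,000 cells/well and set for 24 h. They were treated with 1% DMSO vehicle or compound (10, 2, 0.4, 0.08, 0.016 µg/mL) before stimulation with EGF at 25 ng/mL. Control inhibitor was AG-1478 at 20 µM. Survival was checked by calcein-AM (0.1 µM, 30 min, 37 °C), then luciferase read by luminescence. Values are % of control.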

MDA-MB-231 [3] = assay: Cytotoxicity against human MDA-MB-231 cells after 48 hrs by sulforhodamine B assay; type: functional; conditions: MDA-MB-231, 48 h; for CC50: read-out: LC50 (the source's name); in short: as §1
[4] = target: Hypoxia-inducible factor 1-alpha (Homo sapiens) (UniProt Q16665); assay: Inhibition of HIF1alpha expressed in human HeLa cells at 10 ug/mL by HIF1-luciferase reporter gene assay relative to control; type: cell-based
Chain of Hypoxia-inducible factor 1-alpha (Homo sapiens) (Q16665 whole entry, looked up): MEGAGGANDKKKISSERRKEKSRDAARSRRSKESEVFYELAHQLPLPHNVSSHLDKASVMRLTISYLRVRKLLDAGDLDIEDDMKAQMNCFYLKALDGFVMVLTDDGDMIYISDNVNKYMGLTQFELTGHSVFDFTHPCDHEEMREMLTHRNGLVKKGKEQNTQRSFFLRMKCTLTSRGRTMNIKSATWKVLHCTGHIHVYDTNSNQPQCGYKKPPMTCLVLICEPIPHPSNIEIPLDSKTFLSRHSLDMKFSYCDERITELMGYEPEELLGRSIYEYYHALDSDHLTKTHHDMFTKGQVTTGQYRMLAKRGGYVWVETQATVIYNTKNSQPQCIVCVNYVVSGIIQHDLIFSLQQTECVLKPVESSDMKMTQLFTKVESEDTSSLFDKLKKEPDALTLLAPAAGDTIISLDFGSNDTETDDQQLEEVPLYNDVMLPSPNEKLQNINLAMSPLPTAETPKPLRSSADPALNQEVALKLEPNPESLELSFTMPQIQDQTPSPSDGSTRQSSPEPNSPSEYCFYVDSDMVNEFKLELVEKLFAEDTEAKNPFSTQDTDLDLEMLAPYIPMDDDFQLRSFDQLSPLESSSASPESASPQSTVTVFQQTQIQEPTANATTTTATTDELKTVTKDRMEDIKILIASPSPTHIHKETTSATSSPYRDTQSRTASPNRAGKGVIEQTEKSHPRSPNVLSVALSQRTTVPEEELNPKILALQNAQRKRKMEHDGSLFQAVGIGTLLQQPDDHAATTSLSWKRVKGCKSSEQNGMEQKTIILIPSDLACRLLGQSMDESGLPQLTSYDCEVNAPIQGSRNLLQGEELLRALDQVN
In short: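 HIF1-luc stably transfected HeLa cells were plated at 20,000 cells/well and set for 24 h. They were pretreated 30 min with 1% DMSO vehicle or compound (10, 2, 0.4, 0.08, 0.016 µg/mL), then given 50 µM deferoxamine as hypoxia mimetic for 24 h. Survival was measured by calcein-AM fluorescence (0.1 µM, 30 min, 37 °C), followed by luciferase luminescence. Reported as % of control.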

HeLa = assay: Inhibition of mitosis in human HeLa cells assessed as G2 checkpoint inhibition by ELISA; type: functional, cell-based
In short: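 ELISA immunoassay in HeLa cells. Paclitaxel and vinblastine (each 1 µg/mL) were control inhibitors. Five fixed concentrations were tested (10, 2, 0.4, 0.08, 0.016 µg/mL). Inhibition and survival are given as % of controls.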

MDA-MB-231 [5] = assay: Inhibition of histone deacetylase expressed in human MDA-MB-231 cells; type: cell-based
In short: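 Cell extracts from MDA-MB-231 breast carcinoma served as enzyme source. Trichostatin A at 250 nM was the reference inhibitor. Test concentrations were 10, 2, 0.4, 0.08 and 0.016 µg/mL. Data are % inhibition relative to controls.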

A549 = assay: Cytotoxicity against human A549 cells after 48 hrs by sulforhodamine B assay; type: functional; conditions: A549, 48 h; for CC50: read-out: LC50 (the source's name); in short: as §1

SMILES | GI50 (HT-29) [µM] | LC50 (concentration killing 50% of cells) (HT-29) [µM] | TGI (HT-29) [µM] | Activity [1] | inhibition [2] [%] | GI50 (MDA-MB-231 [3]) [µM] | TGI (MDA-MB-231 [3]) [µM] | CC50 (MDA-MB-231 [3]) [µM] | inhibition [4] [%] | Activity (HeLa) | Activity (MDA-MB-231 [5]) | GI50 (A549) [µM] | TGI (A549) [µM] | CC50 (A549) [µM]
COC(=O)[C@@H]1C[C@@]2(Br)c3cc(Br)ccc3N3C(=N)C(C)(C)N1[C@H]32 | > 100 | > 100 | > 100 | inactive | 45 | > 100 | > 100 | > 100 | 55 | inactive | inactive | > 100 | > 100 | > 100
COC(=O)[C@@H]1C[C@@]2(Br)c3ccccc3N3C(=N)[C@H](C(C)(C)C)N1[C@H]32 | > 100 | > 100 | > 100 | inactive | 0 | 17.6 | 25.5 | 25.5 | 70 | inactive | inactive | > 100 | > 100 | > 100
COC(=O)[C@@H]1C[C@@]2(CC=C(C)C)c3ccccc3N3C(=N)[C@H](c4ccccc4)N1[C@H]32 | > 100 | > 100 | > 100 | inactive | 13 | > 100 | > 100 | > 100 | 78 | inactive | inactive | > 100 | > 100 | > 100
C=CC[C@@]12C[C@@H](C(=O)OC)N3[C@@H]1N(C(=N)C31CCCCC1)c1ccccc12 | 22.4 | 25.2 | 23.5 | inactive | 52 | 23.5 | 24.6 | 25.7 | – | inactive | inactive | 23.3 | 24.1 | 25.2
COC(=O)[C@@H]1C[C@@]2(Br)c3cc(Br)ccc3N3C(=N)[C@H](C(C)(C)C)N1[C@H]32 | > 100 | > 100 | > 100 | inactive | 0 | > 100 | > 100 | > 100 | 73 | inactive | inactive | > 100 | > 100 | > 100
COC(=O)[C@@H]1C[C@@]2(CC=C(C)C)c3ccccc3N3C(=N)[C@H](C(C)(C)C)N1[C@H]32 | > 100 | > 100 | > 100 | inactive | 0 | 15.2 | 26.2 | 26.2 | 83 | inactive | inactive | > 100 | > 100 | > 100
COC(=O)[C@@H]1C[C@H]2c3ccccc3N3C(=N)C4(CCCCC4)N1[C@@H]23 | 9.23 | 9.23 | 9.23 | inactive | – | – | – | – | – | inactive | inactive | 9.23 | 9.23 | 9.23
COC(=O)[C@@H]1C[C@@]2(Br)c3cc(Br)ccc3N3C(=N)C4(CCCCC4)N1[C@H]32 | 7.45 | 14.1 | 9.31 | inactive | 83 | 6.21 | 8.49 | > 100 | – | inactive | inactive | 7.24 | 10.8 | 16.1
COC(=O)[C@@H]1C[C@]2(CC=C(C)C)c3ccccc3N3C(=N)[C@@H](Cc4ccccc4)N1[C@@H]32 | > 100 | > 100 | > 100 | inactive | 0 | 9.39 | 24.1 | 24.1 | 61 | inactive | inactive | 12 | 24.1 | 24.1
COC(=O)[C@@H]1C[C@H]2c3ccccc3N3C(=N)C(C)(C)N1[C@@H]23 | – | – | – | inactive | – | – | – | – | – | inactive | inactive | – | – | –
COC(=O)[C@@H]1C[C@@]2(CC=C(C)C)c3ccccc3N3C(=N)[C@H](Cc4ccccc4)N1[C@H]32 | 20.2 | 24.1 | 24.1 | inactive | 20 | > 100 | > 100 | > 100 | 78 | inactive | inactive | 22.1 | 24.1 | 24.1
COC(=O)[C@@H]1C[C@@]2(CC=C(C)C)c3ccccc3N3C(=N)C(C)(C)N1[C@H]32 | 4.24 | 28.3 | 28.3 | inactive | 0 | 11 | 28.3 | 28.3 | 73 | inactive | inactive | 5.66 | 28.3 | 28.3
